High-throughput results (PubChem)
p97 inhibitor: human p97 ATPase inhibition; 220,000 tested, 0.42% active; inhibition, % at 8 µM; recombinant p97 ATPase, Kinase-Glo ATP luminescence, 3 h; in the data active means inhibition above about 15%;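 further: 0% = DMSO vehicle and 100% = wells lacking enzyme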
APP 5'UTR act: activates APP 5'UTR luciferase reporter. activation, % at 2 µM. 190,000 tested, 1% active. SH-SY5Y APP 5'UTR luciferase reporter, luminescence; zero percent = DMSO vehicle wells. AID 1276;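 active means activation above a set limit, based on mean plus 3 SD of controls, cut at about 140% in these data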
STAT1 activator: STAT1 signaling activation | NIH 3T3 STAT1-luciferase reporter, IFN-gamma, luminescence; 100% = IFN-gamma alone, no compound | activation (% of control), % at 5.5 µM | 200,000 tested, 2.6% active | AID 932;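 active means activation above the screen-wide mean activation plus 3 SD, cut at about 130% in these data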;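 further: raw ratio to IFN-gamma control signal so 100% means no change and 0% no light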
NF-kB expr up: raises NF-kB expression in human neuronal cells. fold change at 12.5 µM. NF-kB reporter expression; hits give high values. 190,000 tested, 1.6% active; in the data active means fold change above about 3.3
Mdm2 ligase inh: Mdm2 E3 ligase (human) inhibition; Q00987; cell-based MDM2 ubiquitination luciferase reporter, 2 h; 0 = plate control, 100 = twice control, blank-subtracted; signal enhancement, % at 5 µM; 210,000 tested, 0.11% active; AID 1230;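 active means signal enhancement of 30% or more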;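 further: luminescence tracks abundance of the self-degrading MDM2-luciferase fusion protein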
Target sequence (Q00987 whole entry, looked up, the tested form may be a part): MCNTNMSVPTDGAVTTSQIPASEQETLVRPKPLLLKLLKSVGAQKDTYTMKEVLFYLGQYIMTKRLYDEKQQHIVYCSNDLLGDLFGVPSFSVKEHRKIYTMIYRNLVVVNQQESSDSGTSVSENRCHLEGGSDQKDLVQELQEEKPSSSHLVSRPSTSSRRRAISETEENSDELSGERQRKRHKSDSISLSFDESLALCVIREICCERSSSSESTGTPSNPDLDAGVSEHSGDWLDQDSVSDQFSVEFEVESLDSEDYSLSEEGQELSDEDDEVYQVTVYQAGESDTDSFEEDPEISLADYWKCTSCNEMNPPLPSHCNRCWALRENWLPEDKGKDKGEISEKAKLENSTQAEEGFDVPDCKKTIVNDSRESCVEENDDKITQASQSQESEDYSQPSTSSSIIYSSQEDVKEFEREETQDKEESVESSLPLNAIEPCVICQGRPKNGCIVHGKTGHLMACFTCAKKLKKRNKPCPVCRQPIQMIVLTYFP
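Timing – 2 h compound exposure at 37 °C · Assay system – mammalian cells stably expressing self-ubiquitinating, self-degrading MDM2 E3–luciferase fusion · Amount – 2000 cells seeded into each well · Measure – % luminescence enhancement versus blank-corrected plate control mean · Measured by – SteadyLite luminescence, 15 min reagent step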
Wee1 degr inh: inhibitors of human Wee1 degradation | reporter increase, % at 5 µM | 220,000 tested, 1.2% active | HeLa Luc-Wee1K328M stability, luciferase luminescence; 100% = proteasome inhibitor MG132 effect | AID 1321;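 active means activation above the mean of all tested compounds plus 3 SD, set per screening run, cut at about 8.8% in these data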;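 further: cells exposed to compound for 20 h before luminescence read; 0% = DMSO alone and 100% = MG132 at 30 µM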
Starred values were filed as active, the others as inactive. This is a sample that favours compounds with a hit; in the whole collection about 4.6% have one here.

What do the screens show for `N/C(=N\OC(=O)c1ccc(Cl)cc1)c1ccccn1`?
p97 inhibitor: -34.2; APP 5'UTR act: 185.4*; STAT1 activator: 96.7; NF-kB expr up: 3.55*; Mdm2 ligase inh: -91.0; Wee1 degr inh: -4.0

How did COc1ccc(-c2cc3nnc(-c4ccccc4)nc3s2)cc1 do in these assays?
p97 inhibitor: 3.5; APP 5'UTR act: 27.7; STAT1 activator: 134.6*; NF-kB expr up: 1.09; Mdm2 ligase inh: -73.0; Wee1 degr inh: 4.8

What do the screens show for `c1ccc(OCc2nc3ccccc3[nH]2)cc1`?
p97 inhibitor: -1.3; APP 5'UTR act: 100.6; STAT1 activator: 129.1*; NF-kB expr up: 2.43; Mdm2 ligase inh: -12.7; Wee1 degr inh: 7.6

Results for N#Cc1ccccc1NC(=O)C1SC(=Nc2ccccc2)C(C(=O)Nc2ccc(Cl)cc2)=C1N (stereo not drawn) ?
p97 inhibitor: 9.2; APP 5'UTR act: -6.9; STAT1 activator: 48.2; NF-kB expr up: 1.37; Mdm2 ligase inh: -38.2; Wee1 degr inh: 2.7

How did O=C1SC(SC(=Nc2ccccc2)Nc2ccccc2)C(=O)N1c1ccccc1 (stereo not drawn) do in these assays?
p97 inhibitor: -5.1; APP 5'UTR act: 18.2; STAT1 activator: 138.1*; NF-kB expr up: 1.91; Mdm2 ligase inh: -4.7; Wee1 degr inh: 2.5

Results for Cc1ccc(NS(=O)(=O)c2cc(NC(=O)c3cc4c(s3)CCCC4)ccc2C)c(C)c1 ?
p97 inhibitor: 4.4; APP 5'UTR act: -5.0; STAT1 activator: 110.2; NF-kB expr up: 0.56; Wee1 degr inh: 5.7

How did C/C(=N\NC(=O)c1cccc(N/N=C(\C)c2cc(O)ccc2O)c1)c1cc(O)ccc1O do in these assays?
p97 inhibitor: 7.4; APP 5'UTR act: -7.2; STAT1 activator: 106.3; NF-kB expr up: 0.34; Mdm2 ligase inh: -23.1; Wee1 degr inh: 1.9

Results for Cc1ccc(NC(=O)c2cc(-c3ccco3)on2)cc1 ?
p97 inhibitor: -0.6; APP 5'UTR act: -7.0; STAT1 activator: 126.9; NF-kB expr up: 2.71; Mdm2 ligase inh: -2.4; Wee1 degr inh: -2.6

How did CCc1nc2ccccc2c(C(=O)OCC(=O)NC(=O)c2cccn2C)c1C do in these assays?
p97 inhibitor: 3.3; Mdm2 ligase inh: -2.9; Wee1 degr inh: -2.5

Results for C=CCNC(=O)C(=O)NCCOc1ccccc1Cl ?
p97 inhibitor: 7.4; APP 5'UTR act: 7.1; STAT1 activator: 102.5; NF-kB expr up: 1.56; Mdm2 ligase inh: 3.0; Wee1 degr inh: 8.1

Results for Cc1nc(-c2ccc(O)c(O)c2)cs1 ?
p97 inhibitor: 3.7; APP 5'UTR act: -12.2; STAT1 activator: 93.8; NF-kB expr up: 1.45; Mdm2 ligase inh: -17.8; Wee1 degr inh: -0.2

How did COc1ccc(NC(=O)c2c(Cl)nc3ccccn23)cc1 do in these assays?
p97 inhibitor: 0.8; APP 5'UTR act: 45.4; STAT1 activator: 133.9*; NF-kB expr up: 1.01; Mdm2 ligase inh: -0.7; Wee1 degr inh: -1.2

Results for C=CCc1ccc(OCc2ccc(C(=O)OC)o2)c(OC)c1 ?
p97 inhibitor: -3.5; APP 5'UTR act: 3.6; STAT1 activator: 124.8; NF-kB expr up: 3.41*; Mdm2 ligase inh: -9.7; Wee1 degr inh: -0.1

Results for COc1cccc(-c2nc3ccc([N+](=O)[O-])cc3o2)c1 ?
p97 inhibitor: -0.7; APP 5'UTR act: 143.9*; STAT1 activator: 136.0*; NF-kB expr up: 3.36*; Mdm2 ligase inh: -22.0; Wee1 degr inh: 0.2

How did CC(C)(C(=O)Nc1nccs1)c1ccccc1 do in these assays?
p97 inhibitor: 2.3; APP 5'UTR act: -21.4; STAT1 activator: 95.8; NF-kB expr up: 1.29; Mdm2 ligase inh: -2.7; Wee1 degr inh: -3.5

Results for Cc1nc2sc(C(c3cccs3)N3CCN(C(=O)c4ccco4)CC3)c(O)n2n1 (stereo not drawn) ?
p97 inhibitor: 1.0; APP 5'UTR act: 15.5; STAT1 activator: 100.9; NF-kB expr up: 0.92; Mdm2 ligase inh: -7.8; Wee1 degr inh: 4.5

What do the screens show for `Cc1ccc(CN2CCN(CC(C)C)C(CCO)C2)s1` (stereo not drawn)?
p97 inhibitor: 1.4; APP 5'UTR act: 75.9; STAT1 activator: 134.9*; NF-kB expr up: 2.57; Mdm2 ligase inh: -1.0; Wee1 degr inh: -1.2

What do the screens show for `Cc1cccn2c(CNCCSc3nccn3C)c(C(=O)N3CCCCC3)nc12`?
p97 inhibitor: 0.4; Mdm2 ligase inh: -66.5; Wee1 degr inh: 8.9*

How did O=S(=O)(NC1CCCC1)c1ccc(S(=O)(=O)N(Cc2cccs2)CC2CCCO2)cc1 (stereo not drawn) do in these assays?
p97 inhibitor: 2.2; APP 5'UTR act: -2.5; STAT1 activator: 93.0; NF-kB expr up: 0.78; Mdm2 ligase inh: -0.2; Wee1 degr inh: 2.5

Results for COc1ccc(-c2nc(C3CCCCC3)no2)cc1OC ?
p97 inhibitor: 2.3; APP 5'UTR act: 70.6; STAT1 activator: 133.8*; NF-kB expr up: 1.98; Mdm2 ligase inh: -3.0; Wee1 degr inh: -4.3

How did COc1ccc(-c2cc(-c3ccc(OC)c(OC)c3)n[nH]2)c(O)c1 do in these assays?
p97 inhibitor: -1.0; APP 5'UTR act: 126.6; STAT1 activator: 96.7; NF-kB expr up: 4.05*; Mdm2 ligase inh: -7.5; Wee1 degr inh: 0.5

Results for CC(=O)Nc1ccc2c(c1)C(=O)N(c1ccc(C)cc1)C2=O ?
p97 inhibitor: 7.0; APP 5'UTR act: 17.8; STAT1 activator: 119.9; NF-kB expr up: 1.33; Mdm2 ligase inh: -5.2; Wee1 degr inh: 3.5

How did CC(=O)CCc1c(C)[nH]c2ccc(NC(C)=O)cc2c1=O do in these assays?
p97 inhibitor: -3.9; APP 5'UTR act: -7.0; STAT1 activator: 93.5; NF-kB expr up: 1.05; Mdm2 ligase inh: -11.8; Wee1 degr inh: 3.8

What do the screens show for `CN(C)S(=O)(=O)c1cccc(NC(=O)CCc2c[nH]c3ccccc23)c1`?
p97 inhibitor: 6.6; APP 5'UTR act: 22.2; STAT1 activator: 101.4; NF-kB expr up: 1.04; Mdm2 ligase inh: 1.2; Wee1 degr inh: 3.6

What do the screens show for `CC1CCc2nc(NC(=O)C3COc4ccccc4O3)sc2C1` (stereo not drawn)?
p97 inhibitor: -8.3; APP 5'UTR act: 167.8*; STAT1 activator: 55.4; NF-kB expr up: 1.36; Mdm2 ligase inh: -64.9; Wee1 degr inh: -0.3

Results for COc1cc(C(=S)N2CCOCC2)cc(OC)c1O ?
p97 inhibitor: 5.8; Mdm2 ligase inh: -19.5; Wee1 degr inh: 1.9

How did Cn1c(CNC(=O)c2ccco2)nnc1SCC(=O)N1c2ccccc2Sc2ccccc21 do in these assays?
p97 inhibitor: 3.0; APP 5'UTR act: 0.4; STAT1 activator: 104.2; NF-kB expr up: 1.02; Mdm2 ligase inh: 30.0*; Wee1 degr inh: 0.6

How did Cc1ccc(Cn2nc(C)c3cc(C(=O)OCC(N)=O)sc32)cc1 do in these assays?
p97 inhibitor: -4.5; APP 5'UTR act: -1.1; STAT1 activator: 94.8; NF-kB expr up: 1.25; Mdm2 ligase inh: -10.6; Wee1 degr inh: 9.8*
